An excerpt weighted towards active compounds, which were near 1.7% of everything screened.
HTR2A ag – mouse HTR2A agonism via beta-arrestin recruitment; AID 624169; 360,000 tested, 0.66% active; CHO-K1 mHTR2A beta-arrestin complementation, luminescence; percent of 30 µM serotonin response; activation, % at 7.6 µM;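 active = activation above a run cutoff, the mean activation of all tested compounds plus 3 SD, cut at about 14% in these data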
T cell modulator – T cell immune modulators affecting CD8 T cell-vesicle binding. 2C CD8+ T cell-vesicle binding, flow cytometry; stronger effect = lower value. 330,000 tested, 0.068% active. response (vesicle binding), % at 7 µM;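 active = response, share of CD8 T cells binding vesicles, and their 90th percentile fluorescence all below set limits, cut at about 80% in these data, passing the limit was not always enough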;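 also: values below 100% mean blocked vesicle binding to the CD8+ T cells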
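System: murine 2C transgenic CD8+ T lymphocytes; also added: QL9-loaded Drosophila micro-vesicles; times: binding 1.5 h at 37 °C; measured by: flow cytometry, PE anti-B7-1 (FL2) versus Alexa647 anti-CD8 (FL8), PFA-fixed; control set: Peptide-free naked vesicles (low) and QL9 vesicles with 0.7% DMSO vehicle (high)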
GASC-1 inh – human JMJD2C demethylase inhibition; Q9H3R0; GST-JMJD2C(1-420) H3K9me3 demethylation, DELFIA europium; inhibition, % at 2.35 µM; 330,000 tested, 0.069% active; AID 2099;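 active = more than half of a compound's replicate wells show inhibition beyond 50%, single wells judged on their own value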;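 also: signal counts dimethyl H3K9 product captured on neutravidin plate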
PP1 inh – counter-screen for PP5 inhibitors: inhibitors of human PP1-alpha | purified PP1alpha, OMFP fluorescence | inhibition, % at 6.7 µM | 320,000 tested, 0.9% active | AID 2235;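 active = inhibition above the mean inhibition of all tested compounds plus 3 SD, computed separately for each screening campaign, cut at about 15% in these data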
PP5 primary – inhibitors of human protein phosphatase 5 (PP5) | 320,000 tested, 0.18% active | inhibition, % at 6.7 µM | purified PP5c, OMFP substrate fluorescence | P53041;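 active = inhibition above the campaign's mean inhibition across all tested compounds plus 3 SD, cut at about 9.5% in these data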
Target sequence (P53041 whole entry, looked up): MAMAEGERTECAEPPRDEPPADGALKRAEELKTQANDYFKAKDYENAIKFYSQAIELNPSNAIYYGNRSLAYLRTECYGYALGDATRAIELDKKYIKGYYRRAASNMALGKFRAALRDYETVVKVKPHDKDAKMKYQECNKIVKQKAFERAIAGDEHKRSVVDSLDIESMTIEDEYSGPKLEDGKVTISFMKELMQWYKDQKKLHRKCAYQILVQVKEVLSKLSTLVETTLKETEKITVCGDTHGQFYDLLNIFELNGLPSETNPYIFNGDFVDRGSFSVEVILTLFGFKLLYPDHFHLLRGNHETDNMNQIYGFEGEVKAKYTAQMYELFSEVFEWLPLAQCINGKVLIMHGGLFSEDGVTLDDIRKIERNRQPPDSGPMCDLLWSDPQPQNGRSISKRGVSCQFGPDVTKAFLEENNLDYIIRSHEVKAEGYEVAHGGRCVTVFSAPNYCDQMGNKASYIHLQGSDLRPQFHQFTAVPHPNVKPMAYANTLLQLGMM
Numbers stand for hits; - = inactive; . = no result shown.

SMILES	HTR2A ag	T cell modulator	GASC-1 inh	PP1 inh	PP5 primary
Cc1nn(-c2ccccc2)c(C)c1/C=N/NC(=O)CSc1nnc(SCc2ccc(Cl)cc2)s1	-	-	-	17	-
Cc1cc(Cl)c(OCCCN2CCCCC2)c(Br)c1	-	72	-	-	-
CC(=O)Nc1ccc(NC(=O)C(C)OC(=O)[C@@H]2CCCN2C(=O)c2cccs2)cc1 (some centres not stated)	-	65	-	.	.
CC1(C)CC(=O)C=C(c2cccc(OC(=O)c3ccc(-c4ccccc4)cc3)c2)C1=O	-	.	.	.	.
CC(C)(C)CC(=O)Nc1cc2c3c(c1)CC(=O)N3CCC2	-	-	-	-	-
COC(=O)c1ccc(NC(=O)CCN2C(=O)CSC2=O)cc1	-	-	-	-	-
C/C(Cc1ccccc1)=N\NC(=O)CNC(=O)COc1ccccc1	-	-	-	-	-
Cc1onc(-c2ccccc2Cl)c1C(=O)N1C=CC(C(F)(F)Cl)=NCC1	24	-	-	-	-
CC1(Cc2ccc(OC(F)(F)F)cc2)C(=O)Nc2c(Cl)ccc(Cl)c21 (configuration not stated)	-	.	.	.	.
Cc1ccc(OCc2cc(C(=O)NC3CCOC3)no2)cc1C (configuration not stated)	-	-	-	-	-
CC1=CC(=O)C(C(C)C)=C/C1=C(\c1cc(C(C)C)c(OP(=O)(O)O)cc1C)c1ccccc1C(=O)O	-	-	-	15	-
CN1CCN(c2nc(-c3cc4ccccc4o3)cs2)CC1	-	-	-	-	-
Cc1cccc(N2C(=O)C(O)=C(C(=O)c3cccs3)C2c2ccc(F)cc2)n1 (configuration not stated)	-	-	-	-	-
C[C@@]12C(=O)N(Cc3ccc(F)cc3)CC(=O)N1[C@H]1c3cc(Cl)ccc3OC[C@@H]1[C@@H]2c1ccccc1	-	-	-	.	.
O=C(N[C@@H]1CCC(=O)N(CC[C@H](Sc2ccc(Br)cc2)c2ccccc2)CC1)OCc1ccccc1	-	-	-	16	-
COc1cc(NC(=O)C2CC(c3ccc(Cl)cc3)=NO2)cc(OC)c1OC (configuration not stated)	-	-	-	-	-
O=C(C1CC(=O)N(c2ccc3c(c2)OCCO3)C1)N1CCN(S(=O)(=O)c2ccc(F)cc2)CC1 (configuration not stated)	-	.	.	.	.
Cc1nn(C)c(C)c1NC(=O)CSc1nc(-c2ccccc2Cl)nc2c1cnn2-c1ccccc1	-	-	-	16	-
CC1=NN(C(N)=S)C(=O)C1N=Nc1c(C)cc(C)cc1C (configuration not stated)	-	-	-	17	-
COc1ccc(/C=C2\CN(Cc3ccccc3)C/C(=C\c3ccc(OC)cc3OC)C2=O)c(OC)c1	-	-	-	16	-
COc1ccc(CCCC(=O)N/N=C/c2cccc(OC)c2O)cc1C	-	-	-	17	-
Fc1ccc(CN2CCN(C(c3ccccc3)c3ccccc3)CC2)cc1	-	-	-	16	-
COc1ccc2[nH]c(=O)c(CN(Cc3nnnn3Cc3ccco3)C3CCCCC3)cc2c1	-	-	-	-	-
COc1ccc2c(c1)C(c1ccc([N+](=O)[O-])cc1)=NNC(c1ccco1)=N2	-	0.0	-	-	-
CCCCNCCOCCSc1ccc(Cl)cc1	30	-	-	-	-
SMILES	HTR2A ag	T cell modulator	GASC-1 inh	PP1 inh	PP5 primary
O=C(CNC(=O)c1ccccc1O)N/N=C/c1cc(Br)ccc1OC(=O)/C=C/c1ccco1	.	-	54	-	-
COc1ccc(C(=O)NCCn2cc(SCC(=O)N3CCOCC3)c3ccccc32)cc1	-	-	-	-	-
Cc1ccc(N2CCN(CC(O)COc3ccc([N+](=O)[O-])cc3)CC2)cc1 (configuration not stated)	-	-	-	-	-
O=C(CSc1ncn[nH]1)CSc1ncn[nH]1	-	11	-	-	-
O=C(COC(=O)/C=C/c1cc(Br)ccc1F)Nc1ccc2[nH]c(=O)[nH]c2c1	-	-	-	-	-
O=C1C(Cl)=C(N2CCCCC2)C(=O)C(Cl)=C1c1cnc(N2CCCCC2)s1	-	.	-	.	.
O=C(CSc1nnc(SCc2ccccc2)s1)N/N=C/c1c(Cl)cccc1Cl	-	-	-	-	-
COc1cc(OC)cc(C(=O)Nn2c(C)nc3ccccc3c2=O)c1	-	-	-	-	-
Cc1ccc(C(=O)Nc2ccc(C(=O)N/N=C/c3ccncc3)cc2)cc1	.	-	-	16	-
O=c1/c(=C/c2ccccn2)sc2nc3ccccc3n12	-	-	-	-	-
Cc1cccc(NS(=O)(=O)c2ccc(C)c(C(=O)NCC(c3cccs3)N3CCOCC3)c2)c1 (configuration not stated)	-	.	.	.	.
O=C1/C(=C/c2ccccc2)SC(=S)N1CC(=O)N1CCCCC1c1cccnc1 (configuration not stated)	-	-	-	17	-
Cc1ccsc1C(=O)N1CCN(c2ncc(C(F)(F)F)cc2Cl)CC1	-	-	-	-	-
CCCCCOc1ccc(Br)cc1/C(C)=N/NC1=NCCN1	-	-	-	17	-
COCCCNC(=O)CN(CCc1ccccc1)S(=O)(=O)c1ccccc1	-	-	-	-	-
CCn1cc(C(=O)O)c(=O)c2cc(F)c(N/N=C/c3ccccc3)cc21	-	-	-	16	-
NC(=O)C1CCN(c2nc(-c3cc4ccccc4o3)cs2)CC1	-	78	.	.	.
CCO[C@H]1OC(C(=O)NC2CC2)=C[C@@H](c2c[nH]c3ccccc23)[C@@H]1CCCO	-	-	-	-	-
O=C(NCCc1nccs1)C1CCC(=O)N(Cc2cccc(C(F)(F)F)c2)C1 (configuration not stated)	-	-	-	-	-
O=C(Nc1ccc(F)cc1)Nc1nnc(Cc2ccccc2)s1	-	-	-	17	-
COc1ccc(C)cc1NC(=O)CN(Cc1nnc(-c2ccc(Cl)cc2)o1)C1CCCC1	-	-	-	16	-
Nc1ncnc2c1ncn2[C@@H]1O[C@H](CNCC#Cc2ccccc2)[C@@H](O)[C@H]1O	-	-	54	.	.
COc1ccc(CCNC(=O)C(=O)NCCC2CCCCN2S(=O)(=O)c2cccs2)cc1 (configuration not stated)	-	-	-	-	-
Cc1cc2oc(=O)cc(CN3CCN(Cc4ccccc4)CC3)c2cc1O	-	-	-	-	-
